Experimental data as given in ChEMBL document CHEMBL1649571, “In vitro activity of TR-700, the active ingredient of the antibacterial prodrug TR-701, a novel oxazolidinone antibacterial agent” (2009).
In brackets after ≈: the same amount, converted by molar mass.

Experiments:
Assay type in all cases: functional
Bacteroides ovatus = experiment: Antibacterial activity against Bacteroides ovatus by CLSI M11-A7 agar dilution method
Summary of the method: (§1)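 Recent (2005 to 2008) clinical isolates. Anaerobes grown 48 h in an anaerobic glove box, with inoculum suspensions made in prereduced broth inside the box. A Steers replicator stamped the inoculum onto drug-supplemented agar. After absorption, plates were incubated 48 h at 37°C, then removed from the box and the MIC read. QC strains were run against the CLSI ranges.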

Prevotella sp. = experiment: Antibacterial activity against Prevotella sp. by CLSI M11-A7 agar dilution method; summary of the method: as §1
[1] = tested on: Peptostreptococcus anaerobius; experiment: Antibacterial activity against Peptostreptococcus anaerobius by CLSI M11-A7 agar dilution method; summary of the method: as §1
[2] = tested on: Bacteroides thetaiotaomicron; experiment: Antibacterial activity against Bacteroides thetaiotaomicron by CLSI M11-A7 agar dilution method; summary of the method: as §1
Parvimonas micra = experiment: Antibacterial activity against Peptostreptococcus micros by CLSI M11-A7 agar dilution method; summary of the method: as §1
Clostridium perfringens = experiment: Antibacterial activity against Clostridium perfringens by CLSI M11-A7 agar dilution method
Summary of the method: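 Reference agar dilution MIC on recent (2005–2008) clinical isolates. Cultures grown 48 h in an anaerobic glove box; inoculum suspended in prereduced broth inside the box and stamped by Steers replicator onto drug-supplemented agar. Plates incubated 48 h at 37°C before MIC reading. QC strains run alongside, required to fall within CLSI ranges.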

[3] = tested on: Porphyromonas asaccharolytica; experiment: Antibacterial activity against Porphyromonas asaccharolytica by CLSI M11-A7 agar dilution method; summary of the method: as §1
Phocaeicola vulgatus = experiment: Antibacterial activity against Bacteroides vulgatus by CLSI M11-A7 agar dilution method; summary of the method: as §1
Bacteroides fragilis = experiment: Antibacterial activity against Bacteroides fragilis by CLSI M11-A7 agar dilution method; summary of the method: as §1
Enterococcus faecium [4] = experiment: Antibacterial activity against vancomycin-resistant Enterococcus faecium by CLSI M7-A7 broth microdilution method
Summary of the method: (§2)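 Reference broth microdilution MIC under aerobic conditions on recent (2005–2008) clinical isolates from U.S. and non-U.S. sites. QC strains run alongside, required to fall within published CLSI ranges.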

Streptococcus pneumoniae [5] = experiment: Antibacterial activity against penicillin-resistant Streptococcus pneumoniae by CLSI M7-A7 broth microdilution method; summary of the method: as §2
[6] = tested on: Staphylococcus epidermidis; experiment: Antibacterial activity against methicillin-resistant Staphylococcus epidermidis by CLSI M7-A7 broth microdilution method; summary of the method: as §2
Streptococcus pyogenes = experiment: Antibacterial activity against Streptococcus pyogenes by CLSI M7-A7 broth microdilution broth microdilution method; summary of the method: as §2
Streptococcus pneumoniae [7] = experiment: Antibacterial activity against penicillin-intermediate Streptococcus pneumoniae by CLSI M7-A7 broth microdilution method; summary of the method: as §2
Enterococcus faecalis [8] = experiment: Antibacterial activity against vancomycin-susceptible Enterococcus faecalis by CLSI M7-A7 broth microdilution method; summary of the method: as §2
Haemophilus influenzae = experiment: Antibacterial activity against Haemophilus influenzae by CLSI M7-A7 broth microdilution method
Summary of the method: (§3)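 Recent (2005 to 2008) clinical isolates from U.S. (80%) and non-U.S. (20%) sites. Aerobic MICs were determined by CLSI reference broth microdilution, with quality control strains checked against the published CLSI ranges.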

Staphylococcus aureus [9] = experiment: Antibacterial activity against methicillin-susceptible Staphylococcus aureus by CLSI M7-A7 broth microdilution method; summary of the method: as §2
Streptococcus pneumoniae [10] = experiment: Antibacterial activity against penicillin-susceptible Streptococcus pneumoniae by CLSI M7-A7 broth microdilution method; summary of the method: as §2
Moraxella catarrhalis = experiment: Antibacterial activity against Moraxella catarrhalis by CLSI M7-A7 broth microdilution method; summary of the method: as §3
Staphylococcus aureus [11] = experiment: Antibacterial activity against community-acquired methicillin-resistant Staphylococcus aureus by CLSI M7-A7 broth microdilution method; summary of the method: as §2
Staphylococcus aureus [12] = experiment: Antibacterial activity against methicillin-resistant Staphylococcus aureus by CLSI M7-A7 broth microdilution method; summary of the method: as §2
[13] = tested on: Staphylococcus epidermidis; experiment: Antibacterial activity against methicillin-susceptible Staphylococcus epidermidis by CLSI M7-A7 broth microdilution method
Enterococcus faecalis [14] = experiment: Antibacterial activity against vancomycin-resistant Enterococcus faecalis by CLSI M7-A7 broth microdilution method; summary of the method: as §2
Streptococcus agalactiae = experiment: Antibacterial activity against Streptococcus agalactiae by CLSI M7-A7 broth microdilution method; summary of the method: as §2
Enterococcus faecium [15] = experiment: Antibacterial activity against vancomycin-susceptible Enterococcus faecium by CLSI M7-A7 broth microdilution method; summary of the method: as §2

C[C@@H](O)[C@H]1C(=O)N2C(C(=O)O)=C(SCCNC=N)C[C@H]12 [IMIPENEM ANHYDROUS] was tested, and the MIC50 (Bacteroides ovatus) was 0.25 µg/mL (≈ 0.835 µM), the MIC90 (Bacteroides ovatus) was 0.5 µg/mL (≈ 1.67 µM) and the MIC50 (Prevotella sp.) was no more than 0.06 µg/mL. The MIC90 (Prevotella sp.) was 1 µg/mL (≈ 3.34 µM), the MIC50 [1] was 0.06 µg/mL (≈ 0.2 µM) and the MIC90 [1] was 1 µg/mL (≈ 3.34 µM). For the same molecule, the MIC50 [2] was 0.5 µg/mL (≈ 1.67 µM), the MIC90 [2] was 1 µg/mL (≈ 3.34 µM) and the MIC (Parvimonas micra) was no more than 0.03 µg/mL. For the same molecule, the MIC50 (Parvimonas micra) was no more than 0.03 µg/mL, the MIC90 (Parvimonas micra) was no more than 0.03 µg/mL and the MIC50 (Clostridium perfringens) was 0.12 µg/mL (≈ 0.401 µM). It also gave an MIC90 (Clostridium perfringens) of 0.5 µg/mL (≈ 1.67 µM), an MIC [3] of no more than 0.03 µg/mL and an MIC50 [3] of less than 0.03 µg/mL. The MIC90 [3] was 0.06 µg/mL (≈ 0.2 µM), the MIC (Phocaeicola vulgatus) was 0.25 µg/mL (≈ 0.835 µM) and the MIC50 (Phocaeicola vulgatus) was 0.25 µg/mL (≈ 0.835 µM). The MIC90 (Phocaeicola vulgatus) was 0.5 µg/mL (≈ 1.67 µM), the MIC (Bacteroides fragilis) was 0.12 µg/mL (≈ 0.401 µM) and the MIC50 (Bacteroides fragilis) was 0.12 µg/mL (≈ 0.401 µM). The MIC90 (Bacteroides fragilis) was 0.5 µg/mL (≈ 1.67 µM).

For CC(=O)NC[C@H]1CN(c2ccc(N3CCOCC3)c(F)c2)C(=O)O1 [LINEZOLID], the MIC50 (Enterococcus faecium [4]) was 2 µg/mL (≈ 5.93 µM), the MIC90 (Enterococcus faecium [4]) was 2 µg/mL (≈ 5.93 µM) and the MIC50 (Streptococcus pneumoniae [5]) was 1 µg/mL (≈ 2.96 µM). The MIC90 (Streptococcus pneumoniae [5]) was 1 µg/mL (≈ 2.96 µM), the MIC50 [6] was 1 µg/mL (≈ 2.96 µM) and the MIC90 [6] was 2 µg/mL (≈ 5.93 µM). It also gave an MIC50 (Bacteroides ovatus) of 8 µg/mL (≈ 23.7 µM), an MIC90 (Bacteroides ovatus) of 8 µg/mL (≈ 23.7 µM) and an MIC50 (Streptococcus pyogenes) of 1 µg/mL (≈ 2.96 µM). The MIC90 (Streptococcus pyogenes) was 2 µg/mL (≈ 5.93 µM), the MIC50 (Streptococcus pneumoniae [7]) was 1 µg/mL (≈ 2.96 µM) and the MIC90 (Streptococcus pneumoniae [7]) was 1 µg/mL (≈ 2.96 µM). For the same molecule, the MIC50 (Enterococcus faecalis [8]) was 2 µg/mL (≈ 5.93 µM), the MIC90 (Enterococcus faecalis [8]) was 2 µg/mL (≈ 5.93 µM) and the MIC50 (Haemophilus influenzae) was 16 µg/mL (≈ 47.4 µM). The MIC90 (Haemophilus influenzae) was 32 µg/mL (≈ 94.9 µM), the MIC50 (Staphylococcus aureus [9]) was 2 µg/mL (≈ 5.93 µM) and the MIC90 (Staphylococcus aureus [9]) was 4 µg/mL (≈ 11.9 µM). It also gave an MIC50 (Prevotella sp.) of 2 µg/mL (≈ 5.93 µM), an MIC90 (Prevotella sp.) of 4 µg/mL (≈ 11.9 µM) and an MIC50 (Streptococcus pneumoniae [10]) of 1 µg/mL (≈ 2.96 µM). The MIC90 (Streptococcus pneumoniae [10]) was 1 µg/mL (≈ 2.96 µM), the MIC50 (Moraxella catarrhalis) was 8 µg/mL (≈ 23.7 µM) and the MIC90 (Moraxella catarrhalis) was 8 µg/mL (≈ 23.7 µM). The MIC50 [1] was 1 µg/mL (≈ 2.96 µM), the MIC90 [1] was 2 µg/mL (≈ 5.93 µM) and the MIC50 (Staphylococcus aureus [11]) was 2 µg/mL (≈ 5.93 µM). The MIC90 (Staphylococcus aureus [11]) was 4 µg/mL (≈ 11.9 µM), the MIC [2] was 4 µg/mL (≈ 11.9 µM) and the MIC50 [2] was 4 µg/mL (≈ 11.9 µM). For the same molecule, the MIC90 [2] was 8 µg/mL (≈ 23.7 µM), the MIC50 (Staphylococcus aureus [12]) was 2 µg/mL (≈ 5.93 µM) and the MIC90 (Staphylococcus aureus [12]) was 4 µg/mL (≈ 11.9 µM). It also gave an MIC50 [13] of 1 µg/mL (≈ 2.96 µM), an MIC90 [13] of 2 µg/mL (≈ 5.93 µM) and an MIC50 (Parvimonas micra) of 1 µg/mL (≈ 2.96 µM). For the same molecule, the MIC90 (Parvimonas micra) was 2 µg/mL (≈ 5.93 µM), the MIC50 (Clostridium perfringens) was 2 µg/mL (≈ 5.93 µM) and the MIC90 (Clostridium perfringens) was 4 µg/mL (≈ 11.9 µM). It also gave an MIC50 [3] of 1 µg/mL (≈ 2.96 µM), an MIC90 [3] of 2 µg/mL (≈ 5.93 µM) and an MIC (Phocaeicola vulgatus) of 2 µg/mL (≈ 5.93 µM). It also gave an MIC50 (Phocaeicola vulgatus) of 2 µg/mL (≈ 5.93 µM), an MIC90 (Phocaeicola vulgatus) of 4 µg/mL (≈ 11.9 µM) and an MIC50 (Enterococcus faecalis [14]) of 2 µg/mL (≈ 5.93 µM). It also gave an MIC90 (Enterococcus faecalis [14]) of 2 µg/mL (≈ 5.93 µM), an MIC (Bacteroides fragilis) of 4 µg/mL (≈ 11.9 µM) and an MIC50 (Bacteroides fragilis) of 4 µg/mL (≈ 11.9 µM). For the same molecule, the MIC90 (Bacteroides fragilis) was 4 µg/mL (≈ 11.9 µM), the MIC50 (Streptococcus agalactiae) was 2 µg/mL (≈ 5.93 µM) and the MIC90 (Streptococcus agalactiae) was 2 µg/mL (≈ 5.93 µM). It also gave an MIC50 (Enterococcus faecium [15]) of 2 µg/mL (≈ 5.93 µM) and an MIC90 (Enterococcus faecium [15]) of 4 µg/mL (≈ 11.9 µM).

In the case of Cc1ncc([N+](=O)[O-])n1CCO [METRONIDAZOLE], the MIC50 (Bacteroides ovatus) is reported as 1 µg/mL (≈ 5.84 µM), the MIC90 (Bacteroides ovatus) is reported as 1 µg/mL (≈ 5.84 µM) and the MIC50 (Prevotella sp.) is reported as 0.5 µg/mL (≈ 2.92 µM). It also gave an MIC90 (Prevotella sp.) greater than 32 µg/mL, an MIC50 [1] of 0.5 µg/mL (≈ 2.92 µM) and an MIC90 [1] of 1 µg/mL (≈ 5.84 µM). It also gave an MIC50 [2] of 1 µg/mL (≈ 5.84 µM), an MIC90 [2] of 1 µg/mL (≈ 5.84 µM) and an MIC (Parvimonas micra) of no more than 0.06 µg/mL. For the same molecule, the MIC50 (Parvimonas micra) was no more than 0.06 µg/mL, the MIC90 (Parvimonas micra) was greater than 32 µg/mL and the MIC50 (Clostridium perfringens) was 1 µg/mL (≈ 5.84 µM). The MIC90 (Clostridium perfringens) was greater than 32 µg/mL, the MIC50 [3] was 1 µg/mL (≈ 5.84 µM) and the MIC90 [3] was 1 µg/mL (≈ 5.84 µM). It also gave an MIC50 (Phocaeicola vulgatus) of 0.25 µg/mL (≈ 1.46 µM), an MIC90 (Phocaeicola vulgatus) of 0.25 µg/mL (≈ 1.46 µM) and an MIC50 (Bacteroides fragilis) of 0.12 µg/mL (≈ 0.701 µM). It also gave an MIC90 (Bacteroides fragilis) of 1 µg/mL (≈ 5.84 µM).
